Screening data from PubChem BioAssay.
RORA act = activators of orphan receptor RORA, primary screen, cell-based, luminescence | Nuclear receptor ROR-alpha (Homo sapiens), P35398 | CHO-K1 Gal4-RORA LBD luciferase reporter; percent increase over mock-subtracted basal signal | activation, % at 10 µM | actives 1.5% (n = 65,000) | AID 560, 2006;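 active means activation above the mean of all tested compounds plus 3 SD, cut at about 49% in these data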
JNK3 inh = JNK3 kinase activity inhibitors, primary screen, biochemical, human, purified enzyme. Mitogen-activated protein kinase 10 (Homo sapiens), P53779. HTS. inhibition, % at 8 µM. actives 0.61% (n = 60,000). AID 746, 2007; in the data active means inhibition above about 17%
mHtt clearance = clearance of mutant huntingtin inclusions, primary screen, imaging, HeLa Exon1htt(103Q)mCFP, confocal imaging; aggregate imaging; zero = plate's median compound well; inhibition, % at 1.5 µM; actives 0.42% (n = 47,000); AID 853, 2007;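 active means inhibition of aggregate fluorescence above about 70%, also judged a hit by eye on the cell image, limit read from the data, passing the limit was not always enough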;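 further: cells exposed to compound for three days before fixation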
PKA kinase inh = inhibitors of human PKA kinase activity, primary screen, biochemical, ATP-depletion luminescence, Kemptide substrate. PKA Kemptide phosphorylation, Kinase-Glo ATP luminescence. inhibition, % at 6 µM. actives 0.1% (n = 65,000). AID 524, 2006;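 active means inhibition above the screen-wide mean inhibition plus 3 SD, cut at about 21% in these data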
ROCK2 blocker = inhibitors of human ROCK2 kinase, primary screen, biochemical, high-throughput, luminescence | Rho-associated protein kinase 2 (Homo sapiens), O75116 | purified ROCK2, Kinase-Glo ATP depletion luminescence | inhibition, % at 6 µM | actives 0.35% (n = 60,000) | AID 604, 2007;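 active means inhibition above the screen-wide mean inhibition plus 3 SD, cut at about 18% in these data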
Target sequence (O75116 whole entry, looked up): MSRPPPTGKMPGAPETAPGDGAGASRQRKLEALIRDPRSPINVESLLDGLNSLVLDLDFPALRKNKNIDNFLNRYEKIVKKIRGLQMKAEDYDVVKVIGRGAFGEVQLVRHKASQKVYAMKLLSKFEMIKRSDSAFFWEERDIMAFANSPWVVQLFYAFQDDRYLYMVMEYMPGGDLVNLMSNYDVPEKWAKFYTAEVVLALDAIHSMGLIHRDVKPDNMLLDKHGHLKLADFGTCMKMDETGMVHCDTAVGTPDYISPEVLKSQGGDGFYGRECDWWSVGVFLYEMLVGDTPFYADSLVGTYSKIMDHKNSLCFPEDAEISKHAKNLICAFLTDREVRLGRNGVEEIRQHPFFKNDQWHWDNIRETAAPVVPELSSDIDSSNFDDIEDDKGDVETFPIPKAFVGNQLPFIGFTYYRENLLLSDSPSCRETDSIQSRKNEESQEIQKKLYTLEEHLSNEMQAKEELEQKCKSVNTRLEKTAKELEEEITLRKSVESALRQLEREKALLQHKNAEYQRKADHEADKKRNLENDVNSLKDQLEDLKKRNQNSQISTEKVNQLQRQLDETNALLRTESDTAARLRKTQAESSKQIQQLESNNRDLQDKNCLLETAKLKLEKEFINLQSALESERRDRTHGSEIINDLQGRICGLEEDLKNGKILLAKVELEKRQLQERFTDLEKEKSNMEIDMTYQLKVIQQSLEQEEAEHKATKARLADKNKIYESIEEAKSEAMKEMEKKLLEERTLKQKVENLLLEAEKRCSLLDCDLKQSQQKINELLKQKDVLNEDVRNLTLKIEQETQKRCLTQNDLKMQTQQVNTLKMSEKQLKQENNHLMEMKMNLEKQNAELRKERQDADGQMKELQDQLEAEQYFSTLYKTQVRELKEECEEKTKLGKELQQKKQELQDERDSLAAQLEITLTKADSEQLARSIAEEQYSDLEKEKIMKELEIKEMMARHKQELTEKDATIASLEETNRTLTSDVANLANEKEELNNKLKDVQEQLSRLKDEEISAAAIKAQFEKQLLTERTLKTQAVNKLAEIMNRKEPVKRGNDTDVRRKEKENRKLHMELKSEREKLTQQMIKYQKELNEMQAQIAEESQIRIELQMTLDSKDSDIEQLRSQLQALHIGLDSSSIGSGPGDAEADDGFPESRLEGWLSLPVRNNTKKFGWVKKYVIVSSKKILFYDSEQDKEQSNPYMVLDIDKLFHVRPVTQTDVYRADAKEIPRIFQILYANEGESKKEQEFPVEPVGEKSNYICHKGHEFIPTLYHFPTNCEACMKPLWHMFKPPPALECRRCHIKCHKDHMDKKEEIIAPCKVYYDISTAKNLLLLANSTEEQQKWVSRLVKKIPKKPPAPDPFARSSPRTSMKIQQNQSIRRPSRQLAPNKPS
SF-1 act = activators of human SF-1, primary screen, cell-based, CHO-K1, Gal4-SF-1 LBD, luciferase luminescence; Steroidogenic factor 1 (Homo sapiens), Q13285; actives 1.9% (n = 65,000); CHO-K1 Gal4-SF-1 LBD luciferase reporter; % increase over DMSO SF-1-specific signal; activation, % at 10 µM;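 active means activation above the mean activation of all tested compounds plus 3 SD, cut at about 50% in these data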
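Assay system: CHO-K1 cells co-transfected with Gal4 DBD–human SF-1 LBD, 5xGal4 luciferase reporter; doses: 10 µM only; incubation: 20 h compound exposure at 37 °C after 1 h cell settling; signal: luciferase light emission; evaluation: percent activation versus DMSO; repeats: one test per compound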
A number is an active result; 0 = inactive; - = not tested or not shown. This is a sample that favours compounds with a hit; in the whole collection about 2.9% have one here.

SMILES	RORA act	JNK3 inh	mHtt clearance	PKA kinase inh	ROCK2 blocker	SF-1 act
CC(=O)Nc1cccc(Oc2ccc(-c3noc(C)n3)cc2)c1	0	-	0	0	-	0
COc1ccccc1-c1noc(-c2ccco2)n1	0	0	0	0	0	0
CCN(CC)c1ccc(C=N/C(C#N)=C(\N)C#N)cc1	0	0	0	0	0	57
COc1cccc(CC(NC(C)=O)C(=O)NC2CCN(c3c4c(nc5ncnn35)CCC4)CC2)c1 (stereo unspecified)	0	0	0	0	0	72
O=C(Nc1nc2c(ccc3ccccc32)s1)c1ccco1	59	0	0	0	0	63
COc1ccc(NC(=O)c2cc(-c3cccnc3)nc3ccc(C)cc23)cc1OC	-	-	0	-	-	-
Cc1oc(-c2ccccc2)cc1C(=O)Nc1ccc2ccccc2c1	-	-	0	-	-	-
CCCC(=O)Nc1cccc(-c2nc3ccccc3o2)c1	0	0	-	0	0	0
CC(C)CCNC(=O)C(c1cccs1)N(CC1CCCO1)C(=O)Cn1nnc2ccccc21 (stereo unspecified)	0	0	0	0	0	0
COC(=O)Nc1ccc(S(=O)(=O)N2CCCc3ccccc32)cc1	53	0	-	0	0	0
COc1ccc(-c2nc(-c3cccc(C)c3)no2)cc1OC	61	0	-	0	0	59
Cc1cccc(C(=O)OCc2cc3ccccc3[nH]c2=O)c1	0	0	0	0	0	0
O=C(NCCC1=CCCCC1)C1COc2ccccc2O1 (stereo unspecified)	0	0	-	0	0	0
Cn1c(NC(=O)CCC2CCCCC2)cc(=O)n(C)c1=O	0	0	0	0	0	92
Cc1cc(C)nc(N2CCCC(C(=O)NCCc3ccc(F)cc3)C2)n1 (stereo unspecified)	0	0	-	0	0	0
CCN(C(=O)CN1CCN(c2ccc(O)cc2)CC1)c1c(N)n(Cc2ccccc2)c(=O)[nH]c1=O	0	0	-	0	0	0
Nc1nc(-c2ccccc2)cc(-c2ccccc2O)n1	49	35	0	0	0	0
Clc1ccc(-n2nnnc2SCc2c(-c3ccccc3)nc3sccn23)cc1	0	0	-	0	0	0
Cc1cc(C)n(-c2nc3c(c(=O)n(C)c(=O)n3C)n2Cc2cccc(Br)c2)n1	0	0	-	0	0	0
Cc1ccc(C(=O)OCc2cc3ccccc3[nH]c2=O)cc1	0	28	0	0	0	0
O=C(NC1=NCCS1)c1cccc(S(=O)(=O)N2CCCCC2)c1	0	-	0	0	-	0
O=C(Nc1cccc(-c2nc3ccccc3[nH]2)c1)c1cccc(NC(=O)c2ccco2)c1	0	19	-	0	0	0
Cc1cnc(NC(=O)CSc2nnc(COc3c(C)cccc3C)o2)s1	0	0	-	0	0	0
Cc1occc1C(=O)Nc1cc(C(C)(C)C)on1	64	0	0	0	0	0
CCOC(=O)c1c(NC(=O)CSc2nnc(-c3ccccc3C)n2C)sc(C(C)=O)c1C	0	0	76	0	0	0
SMILES	RORA act	JNK3 inh	mHtt clearance	PKA kinase inh	ROCK2 blocker	SF-1 act
O=C(Nc1ccc(-c2noc(CCc3ccccc3)n2)cc1)c1ccco1	72	0	-	0	0	0
CCOC(=O)c1sc(NC(=O)c2cccs2)nc1C	-	-	0	-	-	-
Cc1ccc(SCc2nc(-c3ccccc3)no2)cc1	0	0	0	0	0	0
COc1ccc(C(=O)NCCn2ccc3ccccc32)cc1	57	0	-	0	0	58
Cc1csc(NC(=O)c2cccs2)n1	0	0	0	0	0	53
Cc1cccc(-n2ncc3c(NC4CCCCC4)ncnc32)c1	0	0	-	0	0	0
COC(=O)c1ccc(C(=O)OC)c(NC2=NS(=O)(=O)c3ccccc32)c1	0	0	75	0	0	0
O=c1[nH]c2ccccc2c2nc3ccccn3c12	0	47	-	0	0	65
CC1CCCC(NC(=O)COC(=O)CCC2CCCC2)C1C (stereo unspecified)	-	-	0	-	-	-
O=C(Nc1cnc2ccccn2c1=O)c1ccc(F)cc1	0	0	-	0	0	60
